What was measured:
[1] = test system: Rattus norvegicus; assay: Plasma unbound clearance in rat at 1 mg/kg, iv; assay type: ADME, organism-based; settings: in vivo
Summary of the method: (§1)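 In rats, 1 mg/kg was given by both IV and PO routes. IV clearance is unbound (Cl_p,u, L/hr/kg). FaFg is taken as F/(1-Clp/Qh), using rat Qh 3.8 L/hr/kg. Unbound plasma fraction was determined in rat plasma.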

[2] = test system: Liver; assay: Unbound intrinsic clearance in human liver microsomes at 10 uM preincubated for 5 mins followed by NADPH addition measured after 60 mins by HPLC-UV-MS analysis; assay type: ADME, microsome; settings: 1 h
[3] = test system: Mus musculus; assay: Oral absorption in mouse at 10 mg/kg; assay type: ADME, organism-based; settings: in vivo
Summary of the method: (§2)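 Oral absorption is expressed as FaFg, calculated as F/(1-Clp/Qh). Liver blood flow (Qh) was 5.2 L/hr/kg for mouse and 3.8 L/hr/kg for rat. Mouse dosing was 3 mg/kg IV and 10 mg/kg PO; rat dosing was 1 mg/kg IV and PO.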

[4] = test system: Liver; assay: Unbound intrinsic clearance in mouse liver microsomes; assay type: ADME, microsome
Summary of the method: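 Liver microsome stability is expressed as unbound intrinsic clearance, Cl_int,u, in L/hr/kg. Dextromethorphan served as the in-house low-clearance reference control and verapamil as the high-clearance reference control.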

[5] = Fraction unbound in mouse plasma at 1 uM after 4 hrs by LC-MS/MS method; assay type: ADME, cell-free
[6] = Oral bioavailability in mouse at 10 mg/kg; assay type: ADME, organism-based; settings: in vivo
Summary of the method: (§3)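 Mouse PK: 3 mg/kg IV and 10 mg/kg PO. Clearance is expressed unbound, Cl_p,u in L/hr/kg. AUC is unbound, in µM*hr. FaFg is computed as F/(1-Clp/Qh), with mouse liver blood flow Qh 5.2 L/hr/kg. Unbound plasma fraction was measured separately.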

[7] = Oral bioavailability in rat at 1 mg/kg; assay type: ADME, organism-based; settings: in vivo; summary of the method: as §1
[8] = biological target: T1, Bromodomain-containing protein 4 (Homo sapiens, UniProt O60885); assay: Inhibition of BRD4 in human H1299 cells assessed as decrease in HPV LCR-E2-EP400-mediated transcriptional repression after 24 hrs by Bright-Glo luciferase reporter gene assay; assay type: cell-based
[9] = test system: Mus musculus; assay: Unbound AUC in mouse at 10 mg/kg, po; assay type: ADME, organism-based; settings: in vivo; summary of the method: as §3
[10] = Fraction unbound in rat plasma at 1 uM after 4 hrs by LC-MS/MS method; assay type: ADME, cell-free
[11] = biological target: T1, Bromodomain-containing protein 4; assay: Binding affinity to human N-terminal His6-tagged BRD4 BD1-BD2 (K57 to K550 residues) after 1 hr using alexa-647 conjugated probe by TR-FRET assay
[12] = test system: Liver; assay: Unbound intrinsic clearance in rat liver microsomes at 10 uM preincubated for 5 mins followed by NADPH addition measured after 60 mins by HPLC-UV-MS analysis; assay type: ADME, microsome; settings: 1 h
[13] = test system: Mus musculus; assay: Plasma unbound clearance in mouse at 3 mg/kg, iv; assay type: ADME, organism-based; settings: in vivo; summary of the method: as §3
[14] = Permeability in MDCK cells; assay type: ADME, cell-based, Canis lupus familiaris; settings: dog, read-out: permeability
[15] = test system: Rattus norvegicus; assay: Unbound AUC in rat at 1 mg/kg, po; settings: in vivo
[16] = test system: MX1; assay: Antiproliferative activity against human MX1 cells after 72 hrs by Cell Titer Glo assay; assay type: functional, cell-based; settings: MX1, 72 h
[17] = test system: Rattus norvegicus; assay: Oral absorption in rat at 1 mg/kg; assay type: ADME, organism-based; settings: in vivo; summary of the method: as §2
[18] = test system: Mus musculus; assay: Toxicity in NOD.SCID mouse assessed as maximum mean body weight loss at 8 mg/kg, iv qd for every 7 days (reference value: 9%); assay type: organism-based; settings: in vivo, 168 h
[19] = Toxicity in iv dosed NOD.SCID mouse xenografted with gamma-irradiated human Kasumi-1 cells administered as […] for every 7 days; assay type: organism-based; settings: in vivo
Summary of the method: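 Kasumi-1 AML xenograft in mice; dosing intravenous once every 7 days at 8 mg/kg.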

SMILES	clearance [1]	CL free [2]	FaFg [3]	CL free [4]	fraction unbound at 4 h, 1 µM [5]	bioavailability [6]	bioavailability [7]	EC50 [8]	fAUC [9]	fraction unbound at 4 h, 1 µM [10]	Ki [11]	CL free [12]	clearance [13]	Papp [14]	fAUC [15]	EC50 [16]	FaFg [17]	Activity [18]	MTD at 168 h [19]
Cn1cc(-c2cc(NS(C)(=O)=O)ccc2Oc2ccc(F)cc2F)c2cc[nH]c2c1=O	417 mL/min/kg	155 mL/min/kg	0.7	283 mL/min/kg	0.033	65%	40%	21 nM	1.3 µM·h	0.036	4.5 nM	< 65 mL/min/kg	167 mL/min/kg	17 ×10⁻⁶ cm/s	0.19 µM·h	29 nM	0.52	–	–
Cn1cc(-c2cc(NS(C)(=O)=O)ccc2Oc2ccccc2)c2cc[nH]c2c1=O	1230 mL/min/kg	83.3 mL/min/kg	0.77	300 mL/min/kg	0.039	55%	10%	11 nM	0.34 µM·h	0.034	2.4 nM	2000 mL/min/kg	650 mL/min/kg	12 ×10⁻⁶ cm/s	0.016 µM·h	16 nM	0.32	–	–
Nc1ncn([C@@H]2O[C@H](CO)[C@@H](O)[C@H]2O)c(=O)n1 [AZACITIDINE]	–	–	–	–	–	–	–	–	–	–	–	–	–	–	–	–	–	1%	8 mg/kg

Source: ChEMBL document CHEMBL4017535 (J Med Chem, 2017)
